Reference: ChEMBL document CHEMBL4011627, “Hepatitis C Virus NS3/4A Protease Inhibitors Incorporating Flexible P2 Quinoxalines Target Drug Resistant Viral Variants” (J Med Chem, 2017)

Legend:
[1] = Inhibition of HCV genotype 1a NS3/4A protease using Ac-DE-Dap(QXL 520)-EE-Abu-psi-[COO]AS-C(5-FAMsp)-NH2 as substrate preincubated for 1 hr followed by substrate addition; design: species or system Hepatitis C virus subtype 1a
In short: (§1)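 Protease domain at 2 nM preincubated 1 h at room temperature with inhibitor titrations (at least 12 concentrations) in 50 mM Tris, 5% glycerol, 10 mM DTT, 0.6 mM LDAO, 4% DMSO. Reaction started with fluorogenic substrate (200 nM final) and followed kinetically (ex 485/em 530 nm). Three independent data sets, fit globally to the Morrison equation for Ki.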

[2] = Inhibition of HCV genotype 3a NS3/4A protease using Ac-DE-Dap(QXL520)-EE-Abu-psi-[COO]AS-C(5-FAMsp)-NH2 as substrate preincubated for 1 hr followed by substrate addition; design: species or system Hepatitis C virus subtype 3a; in short: as §1
[3] = molecular target: Hepatitis C virus serine protease, NS3/NS4A (Hepatitis C virus, UniProt A3EZI9+D2K2A8, D168A); test: Inhibition of HCV genotype 1a NS3/4A protease D168A mutant using Ac-DE-Dap(QXL 520)-EE-Abu-psi-[COO]AS-C(5-FAMsp)-NH2 as substrate preincubated for 1 hr followed by substrate addition; design: species or system Hepatitis C virus subtype 1a
In short: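 NS3/4A protease domain at 2 nM pre-incubated 1 h at room temperature with increasing inhibitor (at least 12 concentrations) in 50 mM Tris, 5% glycerol, 10 mM DTT, 0.6 mM LDAO, 4% DMSO. Reaction started with FRET substrate (final 200 nM), monitored kinetically (ex 485/em 530 nm). Three independent data sets; global Morrison fit for Ki.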

[4] = test system: Hepatitis C virus; test: Antiviral activity against HCV genotype 1b Con1 harboring HCV genotype 1a H77 NS3 infected in human HuH7 cells assessed as inhibition of viral replication after 96 hrs by luciferase reporter gene assay; assay type: functional, cell-based, Hepacivirus hominis; conditions: genotype 1b Con1, Huh-7, 96 h
[5] = test system: Hepatitis C virus; test: Antiviral activity against HCV genotype 1b Con1 harboring HCV genotype 1a H77 NS3 R155K mutant infected in human HuH7 cells assessed as inhibition of viral replication after 96 hrs by luciferase reporter gene assay; assay type: functional, cell-based, Hepacivirus hominis; conditions: genotype 1b Con1, Huh-7, 96 h
[6] = test system: Hepatitis C virus; test: Antiviral activity against HCV genotype 1b Con1 harboring HCV genotype 1a H77 NS3 A156T mutant infected in human HuH7 cells assessed as inhibition of viral replication after 96 hrs by luciferase reporter gene assay; assay type: functional, cell-based, Hepacivirus hominis; conditions: genotype 1b Con1, Huh-7, 96 h
[7] = test system: Hepatitis C virus; test: Antiviral activity against HCV genotype 1b Con1 harboring HCV genotype 1a H77 NS3 D168A mutant infected in human HuH7 cells assessed as inhibition of viral replication after 96 hrs by luciferase reporter gene assay; assay type: functional, cell-based, Hepacivirus hominis; conditions: genotype 1b Con1, Huh-7, 96 h
[8] = test system: Hepatitis C virus; test: Antiviral activity against HCV genotype 1b Con1 harboring HCV genotype 1a H77 NS3 D168V mutant infected in human HuH7 cells assessed as inhibition of viral replication after 96 hrs by luciferase reporter gene assay; assay type: functional, cell-based, Hepacivirus hominis; conditions: genotype 1b Con1, Huh-7, 96 h

SMILES	Ki [1] [nM]	Ki [2] [nM]	Ki [3] [nM]	EC50 [4] [nM]	EC50 [5] [nM]	EC50 [6] [nM]	EC50 [7] [nM]	EC50 [8] [nM]
COc1ccc2nc(Cl)c(O[C@@H]3C[C@H]4C(=O)N[C@]5(C(=O)NS(=O)(=O)C6CC6)C[C@H]5/C=C\CCCCC[C@H](NC(=O)OC5CCCC5)C(=O)N4C3)nc2c1	0.49	85.6	30.6	0.15	0.59	3.55	1.32	1.55
CCc1nc2ccccc2nc1O[C@@H]1C[C@H]2C(=O)N[C@]3(C(=O)NS(=O)(=O)C4CC4)C[C@H]3/C=C\CCCCC[C@H](NC(=O)OC3CCCC3)C(=O)N2C1	1.99		107	0.24	4.28	24.6	7.5	19.3
CCc1nc2ccc(OC)cc2nc1O[C@@H]1C[C@H]2C(=O)N[C@]3(C(=O)NS(=O)(=O)C4CC4)C[C@H]3/C=C\CCCCC[C@H](NC(=O)OC(C)(C)C)C(=O)N2C1	3.29	204	82.4	0.33	1.75	9.65	6.31	9.1
CCc1nc2ccccc2nc1O[C@@H]1C[C@H]2C(=O)N[C@]3(C(=O)NS(=O)(=O)C4CC4)C[C@H]3/C=C\CCCCC[C@H](NC(=O)OC(C)(C)C)C(=O)N2C1	7.18		190	0.46	1.81	10.6	8.55	14
COc1ccc2nc(C)c(O[C@@H]3C[C@H]4C(=O)N[C@]5(C(=O)NS(=O)(=O)C6CC6)C[C@H]5/C=C\CCCCC[C@H](NC(=O)OC5CCCC5)C(=O)N4C3)nc2c1	0.93	147	31.9	0.11	0.89	2.88	2.63	4.32
COc1ccc2nc(C)c(O[C@@H]3C[C@H]4C(=O)N[C@]5(C(=O)NS(=O)(=O)C6(C)CC6)C[C@H]5/C=C\CCCCC[C@H](NC(=O)OC5CCCC5)C(=O)N4C3)nc2c1	1.13	121	36.3	0.13	1.09	3.99	2.16	
COc1ccc2nc(C(C)C)c(O[C@@H]3C[C@H]4C(=O)N[C@]5(C(=O)NS(=O)(=O)C6CC6)C[C@H]5/C=C\CCCCC[C@H](NC(=O)OC(C)(C)C)C(=O)N4C3)nc2c1	4.27		239	1.43	5.02	25.7	15.3	23.7
COc1ccc2nc(C(F)(F)F)c(O[C@@H]3C[C@H]4C(=O)N[C@]5(C(=O)NS(=O)(=O)C6CC6)C[C@H]5/C=C\CCCCC[C@H](NC(=O)OC5CCCC5)C(=O)N4C3)nc2c1	7.55	757	115	4.86	7.97	117	15.1	24
CCc1nc2ccc(OC)cc2nc1O[C@@H]1C[C@H]2C(=O)N[C@]3(C(=O)NS(=O)(=O)C4CC4)C[C@H]3/C=C\CCCCC[C@H](NC(=O)OC3CCCC3)C(=O)N2C1	1.24	211	52.3	0.14	2.08	11.8	3.6	11.9
COc1ccc2nc(C)c(O[C@@H]3C[C@H]4C(=O)N[C@]5(C(=O)NS(=O)(=O)C6(C)CC6)C[C@H]5/C=C\CCCCC[C@H](NC(=O)OC(C)(C)C)C(=O)N4C3)nc2c1	3.6	119	52	0.3	0.8	1.57	2.37	1.6
COc1ccc2nc(C(C)C)c(O[C@@H]3C[C@H]4C(=O)N[C@]5(C(=O)NS(=O)(=O)C6(C)CC6)C[C@H]5/C=C\CCCCC[C@H](NC(=O)OC5CCCC5)C(=O)N4C3)nc2c1	1.34		156	0.59	6.83	27.6	7.91	18.2
CCc1nc2ccc(OC)cc2nc1O[C@@H]1C[C@H]2C(=O)N[C@]3(C(=O)NS(=O)(=O)C4(C)CC4)C[C@H]3/C=C\CCCCC[C@H](NC(=O)OC3CCCC3)C(=O)N2C1	1.37	186	55.2	0.16	2.07	10.6	3.45	7.08
CCc1nc2ccc(OC)cc2nc1O[C@@H]1C[C@H]2C(=O)N[C@]3(C(=O)NS(=O)(=O)C4(C)CC4)C[C@H]3/C=C\CCCCC[C@H](NC(=O)OC(C)(C)C)C(=O)N2C1	1.82	171	55.2	0.43	1.8	4.52	4.97	6.42
COc1ccc2nc(Cl)c(O[C@@H]3C[C@H]4C(=O)N[C@]5(C(=O)NS(=O)(=O)C6CC6)C[C@H]5/C=C\CCCCC[C@H](NC(=O)OC(C)(C)C)C(=O)N4C3)nc2c1	1.07	67.5	39.8	0.16	0.44	16.2	1.42	0.73
COc1ccc2nc(Cl)c(O[C@@H]3C[C@H]4C(=O)N[C@]5(C(=O)NS(=O)(=O)C6(C)CC6)C[C@H]5/C=C\CCCCC[C@H](NC(=O)OC(C)(C)C)C(=O)N4C3)nc2c1	1.11	53.6	77.7	0.18	0.4	8.86	1.07	0.49
COc1ccc2nc(C(F)(F)F)c(O[C@@H]3C[C@H]4C(=O)N[C@]5(C(=O)NS(=O)(=O)C6(C)CC6)C[C@H]5/C=C\CCCCC[C@H](NC(=O)OC5CCCC5)C(=O)N4C3)nc2c1	8.14	433	110	4.04	6.9	75.9	8.46	11.4
COc1ccc2nc(C(C)C)c(O[C@@H]3C[C@H]4C(=O)N[C@]5(C(=O)NS(=O)(=O)C6(C)CC6)C[C@H]5/C=C\CCCCC[C@H](NC(=O)OC(C)(C)C)C(=O)N4C3)nc2c1	0.58		211	1.86	4.14	21.2	11.9	18.1
COc1ccc2nc(C(C)C)c(O[C@@H]3C[C@H]4C(=O)N[C@]5(C(=O)NS(=O)(=O)C6CC6)C[C@H]5/C=C\CCCCC[C@H](NC(=O)OC5CCCC5)C(=O)N4C3)nc2c1	1.44		161	0.48	7.63	32.1	7.96	30.1
